The nature of test [1]: Cytotoxicity against human H460 cells after 72 hrs by AlamarBlue assay. The following applies: NCI-H460, 72 h. In kind it is functional, cell-based. In a few lines: (§1)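 Growth inhibition read by alamarBlue. After reagent addition, plates were held 6 h at 37 °C and absorbance read at 570 and 600 nm. IC50 was derived from dose-response curves over 6 or 7 drug concentrations by the median-effect method. Values are mean and STDEV of three to six independent experiments.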

The nature of test [2]: Cytotoxicity against human H1299 cells after 72 hrs by AlamarBlue assay. In kind it is functional, cell-based. The following applies: NCI-H1299, 72 h. The procedure, abridged: as §1
Background: Alamar Blue is a resazurin reagent that responds to reducing activity.

The subject of a further test is HCT-116. The test can be described thus: Cytotoxicity against human HCT116 cells after 72 hrs by AlamarBlue assay. Format: functional, cell-based. To be noted: HCT-116, 72 h. In a few lines:
as §1

Test [3] relates to CCRF-CEM. As to the kind of experiment: Ratio of IC50 for human vinblastine-resistant CCRF-CEM cells to IC50 for human CCRF-CEM cells. Format: functional. The procedure, abridged:
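Ratio of alamarBlue IC50 values, determined in the CCRF-CEM/VBL vinblastine-resistant subline and in the parental CCRF-CEM line.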

The test system of the next test is PC-3. The test can be described thus: Cytotoxicity against human PC3 cells after 72 hrs by AlamarBlue assay. The following applies: PC-3, 72 h. In kind it is functional, cell-based. The procedure, abridged: as §1
Test [4] has as its system CCRF-CEM. The test can be described thus: Cytotoxicity against human vinblastine-resistant CCRF-CEM cells after 72 hrs by AlamarBlue assay. In kind it is functional, cell-based. The procedure, abridged:
as §1

Test [5] deals with CCRF-CEM. As to the kind of experiment: Cytotoxicity against human CCRF-CEM cells after 72 hrs by AlamarBlue assay. In kind it is functional, cell-based. In a few lines:
as §1

A short description of test [6]: Induction of DNA cross-linking activity in pEGFP-N1 DNA (unknown origin) at 20 uM after 2 hrs by alkaline agarose gel shift assay. In a few lines:
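pEGFP-N1 plasmid DNA incubated with compound at 1, 10 or 20 µM in binding buffer (30 mM NaCl/10 mM sodium phosphate pH 7.4, 10 mM EDTA) for 2 h at 37 °C. DNA then linearized with BamHI for 6 h, ethanol-precipitated and run on alkaline agarose gel. Cross-linked double-stranded DNA was scored against single-stranded DNA. Melphalan (1 and 10 µM) was the positive control.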
(In general: Mobility shift assays separate free from complexed probe on a gel.)

The structures appear in SMILES notation. The source made the active and inactive calls. The calls are words filed in the database; no cut-off is given here. Where only a bound is given, the exact number is not on record here.

For `Cc1cc(Nc2ccc(F)c(Cl)c2)c2cc(NC(=O)Nc3ccc(N(CCCl)CCCl)cc3)ccc2n1`, the IC50 – broadly, the midpoint of a concentration-inhibition curve – was determined as 1400 nM in test [1]; 1070 nM in test [2]; 830 nM in the test on HCT-116; 1780 nM in the test with PC-3; 9830 nM with CCRF-CEM [4]; 540 nM in the test on CCRF-CEM [5]. The “Ratio IC50” value in the test on CCRF-CEM [3] came out at 18.2.
Turning to `Cc1cccc(Nc2cc(C)nc3ccc(NC(=O)Nc4ccc(N(CCCl)CCCl)cc4)cc23)c1`, the IC50 in test [1] amounted to 920 nM; in test [2], 1050 nM; with HCT-116 it was 490 nM; in the test on PC-3, 1290 nM; in the test on CCRF-CEM [4], 5850 nM; in the test on CCRF-CEM [5] it was 390 nM. In the test with CCRF-CEM [3], the “Ratio IC50” value is on record as 15. Further, in test [6], the outcome was Active.
Turning to `Cc1cc(Nc2cccc(F)c2)c2cc(NC(=O)Nc3ccc(N(CCCl)CCCl)cc3)ccc2n1`, the IC50 worked out at 860 nM in test [1]; 1090 nM in test [2]; 740 nM in the test on HCT-116; 1490 nM with PC-3; 9580 nM in the test on CCRF-CEM [4]; 700 nM in the test on CCRF-CEM [5]. Further, the “Ratio IC50” value with CCRF-CEM [3] is 13.68.
In the case of `CC[C@]1(O)C[C@@H]2CN(CCc3c([nH]c4ccccc34)[C@@](C(=O)OC)(c3cc4c(cc3OC)N(C)[C@H]3[C@@](O)(C(=O)OC)[C@H](OC(C)=O)[C@]5(CC)C=CCN6CC[C@]43[C@@H]65)C2)C1` [VINBLASTINE], the “Ratio IC50” value with CCRF-CEM [3] turned out to be 300. Moreover, the IC50 in the test with CCRF-CEM [4] amounted to 870 nM; in the test on CCRF-CEM [5] it was 2.9 nM.
Take `CNc1cc(C)nc2ccc(NC(=O)Nc3ccc(N(CCCl)CCCl)cc3)cc12`: the IC50 in test [1] was 9370 nM; in test [2], 5400 nM; in the test with HCT-116 it was 1280 nM; in the test with PC-3 it was 2510 nM; in the test with CCRF-CEM [4] it was greater than 100000 nM; with CCRF-CEM [5], 390 nM. Also, the “Ratio IC50” value in the test with CCRF-CEM [3] is greater than 256.
`Cc1cc(Nc2cccc(C(F)(F)F)c2)c2cc(NC(=O)Nc3ccc(N(CCCl)CCCl)cc3)ccc2n1`: the IC50 in test [1] is 850 nM; in test [2], 1480 nM; with HCT-116, 620 nM; in the test with PC-3, 1420 nM; in the test on CCRF-CEM [4], 5960 nM; with CCRF-CEM [5] it was 590 nM. In addition, the “Ratio IC50” value in the test with CCRF-CEM [3] was found to be 10.1.
Consider `Cc1cc(Nc2ccc(Cl)cc2)c2cc(NC(=O)Nc3ccc(N(CCCl)CCCl)cc3)ccc2n1`, for which the IC50 in test [1] came out at 840 nM; in test [2], 1310 nM; in the test on HCT-116, 770 nM; in the test on PC-3, 1360 nM; in the test on CCRF-CEM [4] it was 8180 nM; with CCRF-CEM [5], 730 nM. Also, the “Ratio IC50” value with CCRF-CEM [3] is given as 11.21.
For `Cc1cccc(Nc2cc(-c3ccccc3)nc3ccc(NC(=O)Nc4ccc(N(CCCl)CCCl)cc4)cc23)c1`, the IC50 was found to be 2090 nM in test [1]; 1420 nM in test [2]; 1800 nM with HCT-116; 1230 nM with PC-3; 4150 nM in the test with CCRF-CEM [4]; 1840 nM in the test on CCRF-CEM [5]. Besides, in the test on CCRF-CEM [3], the “Ratio IC50” value is recorded as 2.25.
For the compound `COc1cccc(Nc2cc(-c3ccccc3)nc3ccc(NC(=O)Nc4ccc(N(CCCl)CCCl)cc4)cc23)c1`, the IC50 in test [1] was determined as 1890 nM; in test [2] it was 2130 nM; in the test with HCT-116, 1350 nM; with PC-3, 2210 nM; in the test with CCRF-CEM [4], 2710 nM; with CCRF-CEM [5] it was 790 nM. For the same compound, in the test with CCRF-CEM [3], the “Ratio IC50” value is recorded as 3.43.
For the compound `COc1cc(Nc2cc(C)nc3ccc(NC(=O)Nc4ccc(N(CCCl)CCCl)cc4)cc23)cc(OC)c1OC`, the IC50 in test [1] was 3740 nM; in test [2], 2540 nM; in the test with HCT-116, 1810 nM; in the test with PC-3, 3460 nM; with CCRF-CEM [4], greater than 100000 nM; with CCRF-CEM [5], 800 nM. Moreover, the “Ratio IC50” value in the test on CCRF-CEM [3] was greater than 125.
Consider `Cc1cc(Nc2ccc(F)cc2)c2cc(NC(=O)Nc3ccc(N(CCCl)CCCl)cc3)ccc2n1`, for which the IC50 in test [1] is 1010 nM; in test [2], 2370 nM; with HCT-116, 1060 nM; in the test with PC-3, 7160 nM; in the test on CCRF-CEM [4], 11000 nM; in the test with CCRF-CEM [5], 420 nM. In the test on CCRF-CEM [3], the “Ratio IC50” value is 26.19.
For `Cc1cc(Nc2ccccc2)c2cc(NC(=O)Nc3ccc(N(CCCl)CCCl)cc3)ccc2n1`, the 50% inhibitory concentration (IC50) worked out at 1370 nM in test [1]; 1730 nM in test [2]; 830 nM with HCT-116; 1490 nM in the test with PC-3; 11500 nM in the test on CCRF-CEM [4]; 440 nM in the test on CCRF-CEM [5]. Moreover, the “Ratio IC50” value in the test with CCRF-CEM [3] worked out at 26.15.
Regarding `C#Cc1cccc(Nc2cc(C)nc3ccc(NC(=O)Nc4ccc(N(CCCl)CCCl)cc4)cc23)c1`, the IC50 in test [1] was 700 nM; in test [2] it was 1130 nM; in the test with HCT-116 it was 590 nM; with PC-3, 1170 nM; in the test on CCRF-CEM [4], 4490 nM; in the test with CCRF-CEM [5] it was 470 nM. The “Ratio IC50” value in the test with CCRF-CEM [3] is 9.55.
For the compound `Cc1cc(Nc2ccc(F)c(Br)c2)c2cc(NC(=O)Nc3ccc(N(CCCl)CCCl)cc3)ccc2n1`, the IC50 in test [1] worked out at 820 nM; in test [2], 1280 nM; with HCT-116, 630 nM; in the test on PC-3 it was 1320 nM; with CCRF-CEM [4], 10200 nM; in the test with CCRF-CEM [5], 400 nM. Also, the “Ratio IC50” value in the test on CCRF-CEM [3] amounted to 25.45.
Consider `Cc1cc(Nc2cccc(Cl)c2)c2cc(NC(=O)Nc3ccc(N(CCCl)CCCl)cc3)ccc2n1`, for which the IC50 turned out to be 1030 nM in test [1]; 880 nM in test [2]; 560 nM with HCT-116; 1270 nM in the test on PC-3; 7560 nM in the test with CCRF-CEM [4]; 590 nM in the test with CCRF-CEM [5]. In addition, the “Ratio IC50” value in the test on CCRF-CEM [3] worked out at 12.81.
Take `O=C(Nc1ccc(N(CCCl)CCCl)cc1)Nc1ccc2nc(-c3ccccc3)cc(Nc3ccc(F)c(Cl)c3)c2c1`: the IC50 worked out at 7810 nM in test [1]; 5390 nM in test [2]; 3580 nM with HCT-116; 8860 nM in the test with PC-3; 7070 nM in the test with CCRF-CEM [4]; 2720 nM in the test with CCRF-CEM [5]. In the test with CCRF-CEM [3], the “Ratio IC50” value is on record as 2.59.
Regarding `COc1cccc(Nc2cc(C)nc3ccc(NC(=O)Nc4ccc(N(CCCl)CCCl)cc4)cc23)c1`, the IC50 came out at 1830 nM in test [1]; 1320 nM in test [2]; 620 nM with HCT-116; 2380 nM in the test on PC-3; 4220 nM with CCRF-CEM [4]; 280 nM with CCRF-CEM [5]. Besides, the “Ratio IC50” value in the test on CCRF-CEM [3] was found to be 15.07. Moreover, the outcome in test [6] was Active.
Consider `O=C(Nc1ccc(N(CCCl)CCCl)cc1)Nc1ccc2nc(-c3ccccc3)cc(Nc3cccc(Cl)c3)c2c1`, for which the IC50 was found to be 2260 nM in test [1]; 2350 nM in test [2]; 3690 nM in the test on HCT-116; 2130 nM in the test on PC-3; 4550 nM with CCRF-CEM [4]; 2070 nM in the test with CCRF-CEM [5]. Also, the “Ratio IC50” value in the test with CCRF-CEM [3] worked out at 2.19.
As for `Cc1cc(Nc2ccc(Br)cc2)c2cc(NC(=O)Nc3ccc(N(CCCl)CCCl)cc3)ccc2n1`, the IC50 in test [1] was 910 nM; in test [2], 1350 nM; with HCT-116 it was 800 nM; with PC-3, 1750 nM; in the test on CCRF-CEM [4], 9530 nM; in the test with CCRF-CEM [5], 520 nM. Besides, the “Ratio IC50” value in the test with CCRF-CEM [3] turned out to be 18.33.

The values above are taken from ChEMBL document CHEMBL3286279, “The synthesis and biological evaluation of new DNA-directed alkylating agents, phenyl N-mustard-4-anilinoquinoline conjugates containing a urea linker” (Eur J Med Chem, 2014).
